In the EternaBench riboswitch data:

System: MS2 coat protein
Experiment: apparent Kd, MS2 coat protein; higher = weaker binding; RNA-MaP array; FMN 200 µM where present
Summary of the method: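 Stalled E. coli RNA polymerase transcribed each design on Illumina sequencing-chip clusters. The clusters were titrated with SNAP-549-labelled MS2 coat protein, starting at 0.7 or 1.5 nM and doubling up to 3 µM, first without ligand and then with constant ligand, in 100 mM Tris-HCl pH 7.5, 80 mM KCl, 4 mM MgCl2, BSA, DTT, yeast tRNA and Tween-20. Green signal was normalised to red-channel RNA signal and to the control-cluster median Fmax. The apparent Kd is the median of filtered binding-curve fits made for each cluster.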

[1] = designed as: ON switch for flavin mononucleotide, no ligand
[2] = ligand present: flavin mononucleotide, designed as: ON switch for flavin mononucleotide
[3] = designed as: OFF switch for flavin mononucleotide, no ligand
[4] = ligand present: flavin mononucleotide, designed as: OFF switch for flavin mononucleotide

Sequence	apparent Kd [1] [µM]	apparent Kd [2] [µM]	apparent Kd [3] [µM]	apparent Kd [4] [µM]
GAAGAACAUGAGGAUCACCCAUGUGAUUCGCAUGUAGGAUAUGGGCACGCGCCCGCGUGUCUAGAAGGACAGGCUA	0.0693	0.109		
AAUGUUUGAUUCCACUUAUACAUGAGGAUCACCCAUGUUAUCGAGGAUAUGCAUUAGAGCGUUUAGCAGAAGGCGAUGUAAUUG			0.00741	0.0203
CGUUAUGAUAGAGGAUAUGUAAUACAUGAGGAUCACCCAUGUUACAUGGGUAAUAUUAAUAAUUAACAGAAGGCUAUCCUUUCG			0.484	0.149
AUAUCCGAAGCAGGAUAUCGACGAGGUGUCGAGAUAGAGCGUACUCACAUGAGGAUCACCCAUGUCGAGAAGGGCUAUAGGAUA			0.0222	0.0834
GGGCAACAUGAGGAUCACCCAUGUCAGGAUAUUGGGCCGGGCCCGAAAGGGCCCGGAACAAGAAGGGACAGCCC			0.0235	0.0245
AAGUCGAGCGUGAGGAUAUCGACCGGACGACCCAUCGAGAAGGCACAUGAGGAUCACCCAUGUGAUUCAGCUCA			0.0169	0.0259
AGUCGGAGCAGAGGAUAUACAUGAGGAUCACCCAUGUAAAUGAAUGAAGCCAGGAAACUGGCAAUGUAGAAGGCUGCUCCGACA			0.018	0.0528
AGACGGAUCCGCGGUCGAUGCUAACUAGAAGGGCAGGUCACAUGAGGAUCACCCAUGUAGUAUAUGUAGGAUAUAGGAAGCGUU	0.075	0.0158		
GUAGCAUACCGAGGAUAUUCAUAUAGGAAACUAACAUGAGGAUCACCCAUGUGGCGAAAGCCUUGGGAGAAGGCGGAAUGCUAC	0.408	0.0292		
UAAUAAUAAUAAUAGCAGAAUUACAUGAGGAUCACCCAUGUAUAGGAUAUCGUCAGGAAUACUGACGAGAAGGAUACAAACUGC			0.0176	0.0219
GGACUGGACUAGAAGGGUGAUGCGCUCGCAGACACAGGAUAUAGUCACAUGAGGAUCACCCAUGUCGGUCCAUGUAAAGAAACU	0.0203	0.0148		
UCAUGGAAGUAGAAGGGUAAUAUAUUAGAUUUUACUAUUAGAUGUAGAUAUACAGGAUAUGCGAACAUGAGGAUCACCCAUGUG			0.0627	0.0356
ACGAGGUCAGGAUAUACGGAGAGAGGGAGUUGGUUAGGGUAACAUGAGGAUCACCCAUGUAGAAGGGACUAGGG			0.0486	0.0403
AACUCGUCAGGAUAUGCGCACAGAUAAUACGCUUCACAAUUGCAGAAGGGACAUGAGGAUCACCCAUGUAAAUA			0.0363	0.0268
UGUAUGUGGGCAGGAUAUACAUGAAUAUAUAUGAUGUAGUAUGAUGUAACAUGAGGAUCACCCAUGUAGAAGGGCCGGUGUAUG			0.165	0.214
UGGUACUAGGGAGGAUAUGGGAAGAUACAUGAGGAUCACCCAUGUUUAAGAAUGCCGAGAGGCAACUAGAAGGCCCUAGUUCCU	0.39	0.0195		
UUAUACGUUGAGGAUAUGCGAAUUAGUAUAGUUGCAGAAGGCGAUACAUGAGGAUCACCCAUGUUCAUGGGCAU			0.127	0.243
AAAACACAUGAGGAUCACCCAUGUAUCUGGACCAUAGGAUAUCCGCGCCCACUAGGGUGUGGAGAAGGGUGAGCCC	0.204	0.245		
GGUUAUGAAGGAUAUACAUGAGGAUCACCCAUGUUACGUACUUCGGGAUUCUGCCAGUGUAGAAGGUCAUGUCU			0.0243	0.0492
AAUUUCAGAAGAGGAUAUUGACAUGAGGAUCACCCAUGUAUUUGGGAAUGUUUACUGAAUUCUUACAAGAAGGUUUACGAACUU			0.098	0.0797
ACAAAUGGAGGAUAUACAUGAGGAUCACCCAUGUAUAUCCUACAUAUGUGAUAAUCAUGUAGAAGGCCAUUUGA			0.0123	0.011
